Molecular target: Protein farnesyltransferase (Rattus norvegicus, UniProt Q02293+Q04631)
Assay: Inhibitory concentration against rat brain farnesyltransferase
Outline: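 Rat brain FTase (40-fold purified), pH 7.4, in 30 mM potassium phosphate, 5 mM phosphate plus 50 mM Hepes, or 50 mM Hepes. Buffer also held 7 mM DTT, 1.2 mM MgCl2 and protease inhibitors. Final substrates were 0.12 μM [1-3H]FPP and 0.1 μM biotinyl-aminoheptanoyl-TKCVIM, with inhibitor varied from DMSO stock. Reaction ran 30 min at 37 °C, was stopped with streptavidin beads, and was counted by scintillation proximity. Generally n = 2.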

SMILES | IC50
C[C@H](NC(=O)[C@@H](Cc1c[nH]c2ccccc12)NC(=O)[C@@H](COCc1ccccc1)NC(=O)[C@@H](Cc1ccc(OCc2ccccc2)cc1)NC(=O)[C@@H](Cc1c[nH]cn1)NC(=O)[C@@H]1CCC(=O)N1)C(N)=O | > 20000 nM
C[C@H](NC(=O)[C@@H](Cc1c[nH]c2ccccc12)NC(=O)C(Cc1ccccc1)NC(=O)[C@@H](Cc1ccc(OCc2ccccc2)cc1)NC(=O)[C@@H](Cc1c[nH]cn1)NC(=O)OCc1ccccc1)C(N)=O (stereo not given in full) | 130 nM
C[C@H](NC(=O)[C@@H](Cc1c[nH]c2ccccc12)NC(=O)[C@@H](COCc1ccccc1)NC(=O)[C@@H](Cc1ccc(OCc2ccccc2)cc1)NC(=O)C(Cc1c[nH]c2ccccc12)NC(=O)OCc1ccccc1)C(N)=O (stereo not given in full) | > 20000 nM
C[C@H](NC(=O)[C@@H](Cc1c[nH]c2ccccc12)NC(=O)[C@@H](COCc1ccccc1)NC(=O)[C@@H](Cc1ccc(OCc2ccccc2)cc1)NC(=O)[C@@H](Cc1cnc[nH]1)NC(=O)OCc1ccccc1)C(=O)NN | 64 nM
COC(=O)[C@H](C)NC(=O)[C@@H](Cc1c[nH]c2ccccc12)NC(=O)[C@@H](COCc1ccccc1)NC(=O)[C@@H](Cc1ccc(OCc2ccccc2)cc1)NC(=O)[C@@H](Cc1cnc[nH]1)NC(=O)OCc1ccccc1 | 48 nM
CCNC(=O)[C@H](C)NC(=O)[C@@H](Cc1c[nH]c2ccccc12)NC(=O)[C@@H](COCc1ccccc1)NC(=O)[C@@H](Cc1ccc(OCc2ccccc2)cc1)NC(=O)[C@@H](Cc1c[nH]cn1)NC(=O)OCc1ccccc1 | 170 nM
C[C@H](NC(=O)[C@@H](Cc1c[nH]c2ccccc12)NC(=O)[C@H](COCc1ccccc1)NC(=O)[C@@H](Cc1ccc(OCc2ccccc2)cc1)NC(=O)[C@@H](Cc1cnc[nH]1)NC(=O)OCc1ccccc1)C(N)=O | 13000 nM
C[C@H](NC(=O)[C@@H](Cc1c[nH]c2ccccc12)NC(=O)[C@@H](COCc1ccccc1)NC(=O)C(CCCCN)NC(=O)[C@@H](Cc1cnc[nH]1)NC(=O)OCc1ccccc1)C(N)=O (stereo not given in full) | 1900 nM
C[C@H](NC(=O)[C@@H](Cc1c[nH]c2ccccc12)NC(=O)[C@@H](COCc1ccccc1)NC(=O)C(CCC(N)=O)NC(=O)[C@@H](Cc1cnc[nH]1)NC(=O)OCc1ccccc1)C(N)=O (stereo not given in full) | 54 nM
C[C@H](NC(=O)[C@@H](Cc1c[nH]c2ccccc12)NC(=O)[C@@H](COCc1ccccc1)NC(=O)[C@@H](Cc1ccc(OCc2ccccc2)cc1)NC(=O)C(CS)NC(=O)OCc1ccccc1)C(N)=O (stereo not given in full) | 170 nM
CC(NC(=O)[C@@H](COCc1ccccc1)NC(=O)[C@@H](Cc1ccc(OCc2ccccc2)cc1)NC(=O)[C@@H](Cc1cnc[nH]1)NC(=O)OCc1ccccc1)C(=O)N[C@@H](C)C(N)=O (stereo not given in full) | 250 nM
CC(=O)N[C@H](Cc1cnc[nH]1)C(=O)N[C@H](Cc1ccc(OCc2ccccc2)cc1)C(=O)N[C@H](COCc1ccccc1)C(=O)N[C@H](Cc1c[nH]c2ccccc12)C(=O)N[C@@H](C)C(N)=O | 10000 nM
CC(NC(=O)[C@@H](Cc1ccc(OCc2ccccc2)cc1)NC(=O)[C@@H](Cc1c[nH]cn1)NC(=O)OCc1ccccc1)C(=O)N[C@H](Cc1c[nH]c2ccccc12)C(=O)N[C@@H](C)C(N)=O (stereo not given in full) | 1100 nM
C[C@H](NC(=O)[C@@H](Cc1c[nH]c2ccccc12)NC(=O)[C@@H](COCc1ccccc1)NC(=O)C(CC1CCCCC1)NC(=O)[C@@H](Cc1cnc[nH]1)NC(=O)OCc1ccccc1)C(N)=O (stereo not given in full) | 66 nM
C[C@@H](NC(=O)[C@H](Cc1c[nH]c2ccccc12)NC(=O)[C@H](COCc1ccccc1)NC(=O)[C@H](Cc1ccccc1)NC(=O)[C@H](Cc1c[nH]cn1)NC(=O)OCc1ccccc1)C(N)=O (single isomer, unassigned) | 9 nM
C[C@@H](NC(=O)[C@H](Cc1c[nH]c2ccccc12)NC(=O)[C@H](COCc1ccccc1)NC(=O)[C@@H](Cc1ccc(O)cc1)NC(=O)[C@H](Cc1cnc[nH]1)NC(=O)OCc1ccccc1)C(N)=O (stereo in doubt) | 170 nM

More lines, now with the values ahead:

IC50 | SMILES
15 nM | C[C@H](NC(=O)[C@@H](Cc1c[nH]c2ccccc12)NC(=O)[C@H](NC(=O)[C@@H](Cc1ccc(OCc2ccccc2)cc1)NC(=O)[C@@H](Cc1cnc[nH]1)NC(=O)OCc1ccccc1)[C@@H](C)OCc1ccccc1)C(N)=O
1600 nM | C[C@H](NC(=O)[C@@H](Cc1c[nH]c2ccccc12)NC(=O)[C@@H](COCc1ccccc1)NC(=O)[C@@H](Cc1ccc(OCc2ccccc2)cc1)NC(=O)[C@@H](Cc1cnc[nH]1)NC(=O)OCC1c2ccccc2-c2ccccc21)C(N)=O
82 nM | C[C@H](NC(=O)[C@@H](Cc1c[nH]c2ccccc12)NC(=O)[C@@H](COCc1ccccc1)NC(=O)[C@@H](Cc1ccc(OCc2ccccc2)cc1)NC(=O)C(Cc1c[nH]cn1)NC(=O)OCc1ccccc1)C(N)=O (stereo not given in full)
38 nM | C[C@H](NC(=O)[C@@H](Cc1c[nH]c2ccccc12)NC(=O)[C@@H](COCc1ccccc1)NC(=O)[C@H](CC(=O)O)NC(=O)[C@@H](Cc1c[nH]cn1)NC(=O)OCc1ccccc1)C(N)=O
1000 nM | C[C@H](NC(=O)[C@@H](Cc1c[nH]c2ccccc12)NC(=O)[C@@H](COCc1ccccc1)NC(=O)[C@H](C)NC(=O)[C@@H](Cc1c[nH]cn1)NC(=O)OCc1ccccc1)C(N)=O
4900 nM | C[C@H](NC(=O)[C@@H](Cc1c[nH]c2ccccc12)NC(=O)[C@@H](COCc1ccccc1)NC(=O)[C@H](CS)NC(=O)[C@@H](Cc1c[nH]cn1)NC(=O)OCc1ccccc1)C(N)=O
3800 nM | C[C@H](NC(=O)[C@@H](Cc1c[nH]c2ccccc12)NC(=O)[C@@H](COCc1ccccc1)NC(=O)[C@@H](Cc1ccc(OCc2ccccc2)cc1)NC(=O)[C@@H](Cc1c[nH]cn1)NC(=O)OC1CCCCC1)C(N)=O
4700 nM | C[C@H](NC(=O)[C@@H](Cc1c[nH]c2ccccc12)NC(=O)[C@@H](COCc1ccccc1)NC(=O)[C@@H](Cc1ccc(OCc2ccccc2)cc1)NC(=O)C(N)CCCNC(=O)OCc1ccccc1)C(N)=O (stereo not given in full)
> 20000 nM | C[C@H](NC(=O)[C@@H](Cc1c[nH]c2ccccc12)NC(=O)[C@@H](COCc1ccccc1)NC(=O)[C@@H](Cc1ccc(OCc2ccccc2)cc1)NC(=O)C(Cc1ccccc1)NC(=O)OCc1ccccc1)C(N)=O (stereo not given in full)
4 nM | C[C@H](NC(=O)[C@@H](Cc1c[nH]c2ccccc12)NC(=O)[C@@H](CS)NC(=O)[C@@H](Cc1ccc(OCc2ccccc2)cc1)NC(=O)[C@@H](Cc1cnc[nH]1)NC(=O)OCc1ccccc1)C(N)=O
200 nM | C[C@H](NC(=O)[C@@H](Cc1c[nH]c2ccccc12)NC(=O)[C@@H](CCC(=O)O)NC(=O)[C@@H](Cc1ccc(OCc2ccccc2)cc1)NC(=O)[C@@H](Cc1c[nH]cn1)NC(=O)OCc1ccccc1)C(N)=O
8.5 nM | CC(NC(=O)[C@@H](Cc1c[nH]c2ccccc12)NC(=O)[C@@H](COCc1ccccc1)NC(=O)[C@@H](Cc1ccc(OCc2ccccc2)cc1)NC(=O)[C@@H](Cc1c[nH]cn1)NC(=O)OCc1ccccc1)C(N)=O (stereo not given in full)
3200 nM | C[C@H](NC(=O)[C@@H](Cc1c[nH]c2ccccc12)NC(=O)[C@@H](COCc1ccccc1)NC(=O)[C@@H](Cc1ccc(OCc2ccccc2)cc1)NC(=O)[C@@H](Cc1cnc[nH]1)NC(=O)OC1CCC1)C(N)=O
48 nM | C[C@H](NC(=O)[C@@H](Cc1c[nH]c2ccccc12)NC(=O)[C@@H](COCc1ccccc1)NC(=O)[C@@H](Cc1ccc(OCc2ccccc2)cc1)NC(=O)[C@@H](Cc1c[nH]cn1)NC(=O)OCc1ccccc1)C(=O)O
8700 nM | C[C@H](NC(=O)[C@H](Cc1c[nH]c2ccccc12)NC(=O)[C@@H](COCc1ccccc1)NC(=O)[C@@H](Cc1ccc(OCc2ccccc2)cc1)NC(=O)[C@@H](Cc1cnc[nH]1)NC(=O)OCc1ccccc1)C(N)=O
35 nM | C[C@H](NC(=O)[C@@H](Cc1c[nH]c2ccccc12)NC(=O)[C@@H](COCc1ccccc1)NC(=O)[C@@H](Cc1ccc(OCc2ccccc2)cc1)NC(=O)[C@H](Cc1cnc[nH]1)NC(=O)OCc1ccccc1)C(N)=O
15 nM | C[C@H](NC(=O)[C@@H](Cc1c[nH]c2ccccc12)NC(=O)[C@@H](CSCc1ccccc1)NC(=O)[C@@H](Cc1ccc(OCc2ccccc2)cc1)NC(=O)[C@@H](Cc1cnc[nH]1)NC(=O)OCc1ccccc1)C(N)=O
18 nM | C[C@H](NC(=O)[C@@H](Cc1c[nH]c2ccccc12)NC(=O)[C@@H](COCc1ccccc1)NC(=O)[C@@H](CCc1ccccc1)NC(=O)[C@@H](Cc1c[nH]cn1)NC(=O)OCc1ccccc1)C(N)=O
1800 nM | C[C@H](NC(=O)[C@@H](Cc1c[nH]c2ccccc12)NC(=O)[C@@H](CO)NC(=O)[C@@H](Cc1ccc(OCc2ccccc2)cc1)NC(=O)[C@@H](Cc1cnc[nH]1)NC(=O)OCc1ccccc1)C(N)=O
4500 nM | C[C@H](NC(=O)[C@@H](Cc1c[nH]c2ccccc12)NC(=O)[C@@H](COCc1ccccc1)NC(=O)[C@@H](Cc1ccc(OCc2ccccc2)cc1)NC(=O)[C@H](N)Cc1cnc[nH]1)C(N)=O
2500 nM | C[C@H](NC(=O)C(Cc1ccccc1)NC(=O)[C@@H](COCc1ccccc1)NC(=O)[C@@H](Cc1ccc(OCc2ccccc2)cc1)NC(=O)[C@@H](Cc1cnc[nH]1)NC(=O)OCc1ccccc1)C(N)=O (stereo not given in full)
> 20000 nM | CC(NC(=O)OCc1ccccc1)C(=O)N[C@H](Cc1ccc(OCc2ccccc2)cc1)C(=O)N[C@H](COCc1ccccc1)C(=O)N[C@H](Cc1c[nH]c2ccccc12)C(=O)N[C@@H](C)C(N)=O (stereo not given in full)
18 nM | C[C@H](NC(=O)[C@@H](Cc1c[nH]c2ccccc12)NC(=O)[C@@H](COCc1ccccc1)NC(=O)C(CCC(=O)O)NC(=O)[C@@H](Cc1c[nH]cn1)NC(=O)OCc1ccccc1)C(N)=O (stereo not given in full)
79 nM | C[C@@H](NC(=O)[C@H](Cc1c[nH]c2ccccc12)NC(=O)[C@H](COCc1ccccc1)NC(=O)[C@@H](Cc1ccccc1)NC(=O)[C@H](Cc1cnc[nH]1)NC(=O)OCc1ccccc1)C(N)=O (stereo in doubt)
